# Values joined by “and” are separate entries in the source; they are usually repeats but may differ in a detail not shown here. Identical values can stand only once. Like-named read-outs stand apart in the source and are kept apart here.
# Tests used:
# Na,K-ATPase [1] = molecular target: T1, Na,K-ATPase (Sus scrofa, UniProt P05024); test: Equilibrium binding of 14C-ADP to membrane-bound Na,K-ATPase; parameters: species or system pig; conditions: for Kd: read-out: K diss for ADP-binding
# How it was run: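 The enzyme was membrane-bound Na,K-ATPase from pig kidney outer medulla, SDS-extracted. It was mixed on ice with water or Na+ salt in imidazole/sucrose/EDTA (pH 7.4), then with 14C-ADP (stock 40 μM) in Tris buffer (pH 6.3). NO3− and SO4 2− series used enzyme washed into buffer titrated with HNO3 or H2SO4. Final pH was 7.65–7.82 and basal I 78 mM. Samples were centrifuged at 100,000 g for 60 min at 0–2°C; bound ADP was total minus supernatant. Kdiss came from nonlinear regression with a common Bmax per series.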
# Na,K-ATPase [2] = conditions: read-out: K diss, Na+-form (E1-form), I < 0.1 M, ref Nørby and Jensen, 1971, Hegyvary and Post, Jørgensen, 1975, Skou and Esmann, 1981; cited from earlier work
# Na,K-ATPase [3] = molecular target: T1, Na,K-ATPase; test: Na,K-ATPase activity; format: biochemical, pig
# [4] = test system: Na,K-ATPase mutant Lys480Glu; conditions: ref Wang and Farley, 1992; cited from earlier work
# [5] = test system: Na,K-ATPase Asp369 substituted with Asn or Ala; conditions: Asp369 substituted with uncharged Asn or Ala; ref Pedersen et al., 1996; cited from earlier work
# [6] = I around 0.1 M, cited from earlier work
# Na,K-ATPase [7] = molecular target: T1, Na,K-ATPase; conditions: cited from earlier work
# Na,K-ATPase [8] = molecular target: T1, Na,K-ATPase; test: Effect of NO3− on ADP-binding, competitive model of Fig. 4; parameters: species or system pig; conditions: line through (0,1); I 78–228 mM and constant I 178 mM
# How it was run: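 ADP-binding affinities for pig kidney membrane Na,K-ATPase were determined by centrifugation binding at 0–2°C. Kdiss/KA was plotted against [NO3−] for the NaNO3 series (I 78–228 mM). […] A line through (0,1) was fitted, and KN for ENO3 was taken as the reciprocal slope.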
# Na,K-ATPase [9] = molecular target: T1, Na,K-ATPase; test: K+-dependent p-nitrophenylphosphatase; format: biochemical, pig
# How it was run: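 K+-pNPPase was assayed at 37°C, pH 7.4, in 30 mM histidine/HCl with 10 pmol enzyme·ml−1, 20 mM MgCl2, K+ salts and 10 mM Na2pNPP (basal I ~90 mM). Substrate-dependence runs varied Na2pNPP at 0.05–0.4 M KCl. After 3 min, reactions were stopped with ice-cold TCA (final 5%) and p-nitrophenol was measured. Blanks were reagent blanks without enzyme. Results are the mean of two to four experiments.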
# [10] = test system: H+-translocating Mg-ATPases from tissues of higher plants; conditions: ref Sze, 1985, Jacoby, 1987, Blumwald et al.; cited from earlier work
compound,measurement,setting,value
Nc1ncnc2c1ncn2[C@@H]1O[C@H](COP(=O)(O)OP(=O)(O)O)[C@@H](O)[C@H]1O [ADP],decrease of apparent affinity for ADP with salt,"Na,K-ATPase [1]; 0–0.5 M NaCl, Na2SO4, NaNO3, 0.1 M Na-acetate, NaSCN, NaClO4",up to 30 times
same,Bmax of ADP-binding,"Na,K-ATPase [1]; Exp. A2, NaCl series, [Cl−] 119 mM, I 178 mM",1.20 ± 0.01 µM
same,Bmax of ADP-binding,"Na,K-ATPase [1]; Exp. A3, NaCl series, [Cl−] 219 mM, I 278 mM",1.20 ± 0.02 µM
same,Bmax of ADP-binding,"Na,K-ATPase [1]; Exp. A4, NaCl series, [Cl−] 319 mM, I 378 mM",1.13 ± 0.11 µM
same,Bmax of ADP-binding,"Na,K-ATPase [1]; Exp. A5, NaCl series, [Cl−] 394 mM, I 453 mM",1.29 ± 0.09 µM
same,Bmax of ADP-binding,"Na,K-ATPase [1]; Exp. A6, NaCl series, [Cl−] 469 mM, I 528 mM",1.20 ± 0.11 µM
same,Bmax of ADP-binding,"Na,K-ATPase [1]; Exp. A7, NaCl series, [Cl−] 519 mM, I 578 mM",0.98 ± 0.09 µM
same,Bmax of ADP-binding,"Na,K-ATPase [1]; Exp. B1, Na2SO4 series, [SO4 2−] 6 mM, I 78 mM",1.70 ± 0.04 µM
same,Bmax of ADP-binding,"Na,K-ATPase [1]; Exp. B2, Na2SO4 series, [SO4 2−] 6 mM, I 78 mM",1.73 ± 0.02 µM
same,Bmax of ADP-binding,"Na,K-ATPase [1]; Exp. B3, Na2SO4 series, [SO4 2−] 36 mM, I 168 mM",1.71 ± 0.02 µM
same,Bmax of ADP-binding,"Na,K-ATPase [1]; Exp. B4, Na2SO4 series, [SO4 2−] 66 mM, I 258 mM",1.77 ± 0.03 µM
same,Bmax of ADP-binding,"Na,K-ATPase [1]; Exp. B5, Na2SO4 series, [SO4 2−] 96 mM, I 348 mM",1.72 ± 0.06 µM
same,Bmax of ADP-binding,"Na,K-ATPase [1]; Exp. B6, Na2SO4 series, [SO4 2−] 126 mM, I 438 mM",1.96 ± 0.10 µM
same,Bmax of ADP-binding,"Na,K-ATPase [1]; Exp. B7, Na2SO4 series, [SO4 2−] 156 mM, I 528 mM",1.77 ± 0.08 µM
same,Bmax of ADP-binding,"Na,K-ATPase [1]; Exp. C1, NaNO3 series, [NO3−] 19 mM, I 78 mM",1.80 ± 0.02 µM
same,Bmax of ADP-binding,"Na,K-ATPase [1]; Exp. C2, NaNO3 series, [NO3−] 24 mM, I 83 mM",1.83 ± 0.03 µM
same,Bmax of ADP-binding,"Na,K-ATPase [1]; Exp. C3, NaNO3 series, [NO3−] 49 mM, I 108 mM",1.80 ± 0.03 µM
same,Bmax of ADP-binding,"Na,K-ATPase [1]; Exp. C4, NaNO3 series, [NO3−] 79 mM, I 138 mM",1.84 ± 0.04 µM
same,Bmax of ADP-binding,"Na,K-ATPase [1]; Exp. C5, NaNO3 series, [NO3−] 79 mM, I 138 mM",1.84 ± 0.01 µM
same,Bmax of ADP-binding,"Na,K-ATPase [1]; Exp. C6, NaNO3 series, [NO3−] 109 mM, I 168 mM",1.78 ± 0.06 µM
same,Bmax of ADP-binding,"Na,K-ATPase [1]; Exp. C7, NaNO3 series, [NO3−] 139 mM, I 198 mM",1.80 ± 0.06 µM
same,Bmax of ADP-binding,"Na,K-ATPase [1]; Exp. C8, NaNO3 series, [NO3−] 169 mM, I 228 mM",1.82 ± 0.08 µM
same,Kd,"Na,K-ATPase [1]; 19 mM Cl− + 100 mM Na+ salt of ClO4−, I 178 mM",38.6 ± 0.7 µM
same,Kd,"Na,K-ATPase [1]; 19 mM Cl− + 100 mM Na+ salt of NO3−, I 178 mM",3.24 ± 0.05 µM
same,Kd,"Na,K-ATPase [1]; 19 mM Cl− + 100 mM Na+ salt of SCN−, I 178 mM",18.3 ± 0.2 µM
same,Kd,"Na,K-ATPase [1]; 19 mM Cl− + 100 mM Na-acetate, I 178 mM",0.635 ± 0.004 µM
same,Kd,"Na,K-ATPase [1]; 19 mM Cl− + 100 mM NaCl (Cl−), I 178 mM",0.64 ± 0.007 µM
same,Kd,"Na,K-ATPase [2]",< 1 µM
Nc1ncnc2c1ncn2[C@@H]1O[C@H](COP(=O)(O)OP(=O)(O)OP(=O)(O)O)[C@@H](O)[C@H]1O [ATP],change of K m for ATP with increasing I,"Na,K-ATPase [3]; 20 mM KCl, [Mgtot] = [ATP] + 1 mM, 0.16–0.75 M NaCl, 37°C, pH 7.4",slight decrease
same,reduction of affinity for ATP,[4],~10 fold
same,increase in affinity for ATP at the high-affinity site,[5],20–30 fold
O=C(O)CN(CCN(CC(=O)O)CC(=O)O)CC(=O)O [H2EDTA^2−],pKa,"[6]; ref Kortüm et al., 1961",6.5
[K+] [K^+],"K 0.5 for K+, chosen for the model","Na,K-ATPase [7]; K+-pNPPase model with Na+/K+ competition, ref Beaugé et al., 1984",2 mM
O=[N+]([O-])O [NO3 ^−],slope of K diss/K A versus [NO3−],"Na,K-ATPase [8]",0.0309 ± 0.0006 mM⁻¹ and 0.031 mM⁻¹
same,specific anion effect on K+-pNPPase activity,"Na,K-ATPase [9]; KNO3 compared with KCl, 10 mM Na2pNPP, also 25 mM pNPP",does not have any special effect
same,K 0.5 of inhibition,[10],10 to 50 mM
O=S(=O)([O-])[O-].[Na+].[Na+] [Na2SO4],"inhibitory effect on Na,K-ATPase activity, less than that of NaCl","Na,K-ATPase [3]; activity plotted versus I, 20 mM KCl, 3 mM ATP, 4 mM MgCl2",10–30%
CC(=O)[O-].[Na+] [Na-acetate],"effect on Na,K-ATPase activity compared with NaCl","Na,K-ATPase [3]; up to 800 mM, not shown",the same results as with NaCl
NC(CO)(CO)CO [TrisH^+],pKa,"[6]; ref Perrin, 1965",8.8
c1c[nH]cn1 [imidazoleH^+],pKa,"[6]; ref Perrin, 1965",7.5
"O=[N+]([O-])c1ccc(OP(=O)(O)O)cc1 [pNPP, p-nitrophenylphosphate]",K 0.5 for pNPP,"Na,K-ATPase [9]; 0.125 M ClO4−",~5.5 mM
same,K 0.5 for pNPP,"Na,K-ATPase [9]; 0.125 M Cl−",about 4.5 mM
same,K m for pNPP,"Na,K-ATPase [9]; highest values reached with increasing [KCl] (0.05–0.6 M KCl), 37°C, pH 7.4",10–12 mM
same,K m for pNPP,"Na,K-ATPase [7]; low ionic strength, ref Skou, 1974, Campos et al., 1988, Fig. 9 in this paper",2–3 mM

# From paper PMC2217059 (The Journal of General Physiology, 1997)
